From ChEMBL document CHEMBL4270599, “Synthesis of a 3'-C-ethynyl-β-d-ribofuranose purine nucleoside library: Discovery of C7-deazapurine analogs as potent antiproliferative nucleosides” (Eur J Med Chem, 2018)
pIC50: −log10 of the molar value.

How the values were obtained:
A549 = test: Growth inhibition of human A549/ATCC cells assessed as cell growth at 10^-7 M incubated for 48 hrs by sulforhodamine B assay relative to control; format: functional; settings: A549, 48 h, read-out: Activity
NCI-H23 = test: Growth inhibition of human NCI-H23 cells assessed as cell growth at 10^-5 M incubated for 48 hrs by sulforhodamine B assay relative to control; format: functional; settings: NCI-H23, 48 h, read-out: Activity
Malme-3M = test: Cytotoxicity against human MALME-3M cells after 48 hrs by SRB assay; format: functional
T47D [1] = test: Cytotoxicity against human T47D cells after 48 hrs by SRB assay; format: functional
HCC 2998 [2] = test: Cytotoxicity against human HCC2998 cells after 48 hrs by SRB assay; format: functional; settings: HCC 2998, 48 h
SK-MEL-2 = test: Cytotoxicity against human SK-MEL-2 cells after 48 hrs by SRB assay; format: functional; settings: SK-MEL-2, 48 h
NCI-H322M = test: Growth inhibition of human NCI-H322M cells assessed as cell growth at 10^-6 M incubated for 48 hrs by sulforhodamine B assay relative to control; format: functional; settings: read-out: Activity
HMEC-1 = test: Antiproliferative activity against HMEC1 cells after 4 days by Coulter counter method; format: cell-based; settings: Homo sapiens, HMEC-1, 96 h
How it was run: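 Primary HUVEC, primary HMVEC-d and the HMEC-1 line seeded at 20,000 cells/well in gelatin-coated plates in EC growth medium (EGM2). After overnight incubation, 5-fold compound dilutions added. Cells proliferated four days with compound, then trypsinized and counted by Coulter counter to derive IC₅₀.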

NCI-H226 = test: Growth inhibition of human NCI-H226 cells assessed as cell growth at 10^-6 M incubated for 48 hrs by sulforhodamine B assay relative to control; format: functional; settings: NCI-H226, 48 h, read-out: Activity
T47D [3] = test: Growth inhibition of human T47D cells assessed as cell growth at 10^-7 M incubated for 48 hrs by sulforhodamine B assay relative to control; format: functional; settings: read-out: Activity
CCRF-CEM = test: Growth inhibition of human CCRF-CEM cells assessed as cell growth at 10^-4 M incubated for 48 hrs by sulforhodamine B assay relative to control; format: functional; settings: read-out: Activity
L1210 = test: Antiproliferative activity against mouse L1210 cells after 48 hrs by Coulter counter method; format: functional, cell-based; settings: L1210, 48 h
How it was run: (§1)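 Cell count assay in 96-well microtiter plates; (5–7.5) × 10⁴ tumor cells per well plus test compound. Cells proliferated at 37 °C in humidified CO₂-controlled atmosphere, 48 h for murine leukemia L1210, 72 h for human lymphocytic CEM and cervix carcinoma HeLa. Counted by Coulter counter; IC₅₀ is the concentration that inhibits proliferation by 50%.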

HOP-92 = test: Growth inhibition of human HOP92 cells assessed as cell growth at 10^-6 M incubated for 48 hrs by sulforhodamine B assay relative to control; format: functional; settings: HOP-92, 48 h, read-out: Activity
LOX IMVI = test: Growth inhibition of human LOXIMVI cells assessed as cell growth at 10^-8 M incubated for 48 hrs by sulforhodamine B assay relative to control; format: functional; settings: read-out: Activity
HeLa = test: Antiproliferative activity against human HeLa cells after 72 hrs by Coulter counter method; format: functional, cell-based; how it was run: as §1
HL-60(TB) = test: Growth inhibition of human HL-60(TB) cells assessed as cell growth at 10^-5 M incubated for 48 hrs by sulforhodamine B assay relative to control; format: functional; settings: HL-60, 48 h, read-out: Activity
SW-620 = test: Growth inhibition of human SW620 cells assessed as cell growth at 10^-8 M incubated for 48 hrs by sulforhodamine B assay relative to control; format: functional; settings: SW-620, 48 h, read-out: Activity
K562 [4] = test: Growth inhibition of human K562 cells assessed as cell growth at 10^-7 M incubated for 48 hrs by sulforhodamine B assay relative to control; format: functional; settings: K562, 48 h, read-out: Activity
SK-OV-3 = test: Growth inhibition of human SKOV3 cells assessed as cell growth at 10^-8 M incubated for 48 hrs by sulforhodamine B assay relative to control; format: functional; settings: SK-OV-3, 48 h, read-out: Activity
UACC-257 = test: Growth inhibition of human UACC257 cells assessed as cell growth at 10^-6 M incubated for 48 hrs by sulforhodamine B assay relative to control; format: functional; settings: UACC-257, 48 h, read-out: Activity
MDA-MB-231 [5] = test: Growth inhibition of human MDA-MB-231 cells assessed as cell growth at 10^-6 M incubated for 48 hrs by sulforhodamine B assay relative to control; format: functional; settings: MDA-MB-231, 48 h, read-out: Activity
MOLT-4 = test: Growth inhibition of human MOLT4 cells assessed as cell growth at 10^-5 M incubated for 48 hrs by sulforhodamine B assay relative to control; format: functional; settings: MOLT-4, 48 h, read-out: Activity
NCI/ADR-RES [6] = test: Growth inhibition of human NCI/ADR-RES cells assessed as cell growth at 10^-4 M incubated for 48 hrs by sulforhodamine B assay relative to control; format: functional; settings: read-out: Activity
NCI-H522 = test: Cytotoxicity against human NCI-H522 cells after 48 hrs by SRB assay; format: functional; settings: NCI-H522, 48 h
HCC 2998 [7] = test: Growth inhibition of human HCC2998 cells assessed as cell growth at 10^-7 M incubated for 48 hrs by sulforhodamine B assay relative to control; format: functional; settings: HCC 2998, 48 h, read-out: Activity
SF-295 = test: Cytotoxicity against human SF295 cells after 48 hrs by SRB assay; format: functional; settings: SF-295, 48 h
MDA-MB-435 = test: Growth inhibition of human MDA-MB-435 cells assessed as cell growth at 10^-5 M incubated for 48 hrs by sulforhodamine B assay relative to control; format: functional; settings: MDA-MB-435, 48 h, read-out: Activity
K562 [8] = test: Growth inhibition of human K562 cells assessed as cell growth at 10^-6 M incubated for 48 hrs by sulforhodamine B assay relative to control; format: functional; settings: K562, 48 h, read-out: Activity
MDA-MB-231 [9] = test: Growth inhibition of human MDA-MB-231 cells assessed as cell growth at 10^-7 M incubated for 48 hrs by sulforhodamine B assay relative to control; format: functional; settings: MDA-MB-231, 48 h, read-out: Activity
NCI/ADR-RES [10] = test: Growth inhibition of human NCI/ADR-RES cells assessed as cell growth at 10^-5 M incubated for 48 hrs by sulforhodamine B assay relative to control; format: functional; settings: read-out: Activity
[11] = read-out: pLC50 (the source's name) (converted)
[12] = read-out: LC50 (the source's name)

C#C[C@@]1(O)[C@@H](CO)O[C@@H](n2ccc3c(N)ncnc32)[C@@H]1O
growth at 0.1 µM (A549): 107% | growth at 10 µM (NCI-H23): -32% | GI50 (Malme-3M; read-out: GI50): 1.68 µM | TGI (Malme-3M; read-out: TGI): 5.55 µM | GI50 (Malme-3M; read-out: pGI50 (converted)): 1.66 µM | CC50 (Malme-3M; [11]): 30.9 µM | TGI (Malme-3M; read-out: pTGI (converted)): 5.5 µM | TGI (T47D [1]; read-out: TGI): 2.14 µM | GI50 (T47D [1]; read-out: pGI50 (converted)): 0.447 µM | CC50 (T47D [1]; [11]): 7.59 µM | TGI (T47D [1]; read-out: pTGI (converted)): 2.14 µM | TGI (HCC 2998 [2]; read-out: TGI): 3.12 µM | GI50 (HCC 2998 [2]; read-out: pGI50 (converted)): 1.45 µM | CC50 (HCC 2998 [2]; [11]): 6.76 µM | TGI (HCC 2998 [2]; read-out: pTGI (converted)): 3.09 µM | CC50 (SK-MEL-2; [12]): > 100 µM | TGI (SK-MEL-2; read-out: TGI): 6.32 µM | GI50 (SK-MEL-2; read-out: pGI50 (converted)): 1.38 µM | TGI (SK-MEL-2; read-out: pTGI (converted)): 6.31 µM | growth at 1 µM (NCI-H322M): 58% | pIC50 (HMEC-1): 7.21 | growth at 1 µM (NCI-H226): 92% | growth at 0.1 µM (T47D [3]): 86% | growth at 100 µM (CCRF-CEM): 9% | pIC50 (L1210): 6.42 | growth at 1 µM (HOP-92): 86% | growth at 0.01 µM (LOX IMVI): 98% | pIC50 (HeLa): 6.06 | growth at 10 µM (HL-60(TB)): -24% | growth at 0.01 µM (SW-620): 72% | growth at 0.1 µM (K562 [4]): 93% | growth at 0.01 µM (SK-OV-3): 94% | growth at 1 µM (UACC-257): 88% | growth at 1 µM (MDA-MB-231 [5]): 66% | growth at 10 µM (MOLT-4): 2% | growth at 100 µM (NCI/ADR-RES [6]): -9% | CC50 (NCI-H522; [12]): > 100 µM | TGI (NCI-H522; read-out: TGI): 3.82 µM | GI50 (NCI-H522; read-out: pGI50 (converted)): 0.372 µM | TGI (NCI-H522; read-out: pTGI (converted)): 3.8 µM | growth at 0.1 µM (HCC 2998 [7]): 93% | TGI (SF-295; read-out: TGI): 5.33 µM | GI50 (SF-295; read-out: pGI50 (converted)): 1.74 µM | CC50 (SF-295; [11]): > 100 µM | TGI (SF-295; read-out: pTGI (converted)): 5.37 µM | growth at 10 µM (MDA-MB-435): -62% | growth at 1 µM (K562 [8]): 46% | growth at 0.1 µM (MDA-MB-231 [9]): 106% | growth at 10 µM (NCI/ADR-RES [10]): -7%
